In brackets after ≈: the same amount, converted by molar mass.
Tests used:
Assay type in all cases: functional
Human alphaherpesvirus 1 [1] = test: Antiviral activity against Herpes Simplex Virus-1 (F)
Method in brief: (§1)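 Primary rabbit kidney cell cultures infected with virus. Value is the minimum concentration that reduces virus-induced cytopathogenicity by 50%. Cytotoxicity was scored as a microscopically detectable alteration of normal cell morphology.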

L1210 [2] = test: Cytostatic activity against proliferation of L1210/0 cells (murine leukemia L1210 cells); conditions: Mus musculus, read-out: ID50 (the source's name)
Method in brief: (§2)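 Tumor cell proliferation assay. L1210/0 is the parental murine leukemia line and Raji/0 the parental human lymphoblast line, with a deoxythymidine kinase deficient Raji subline. Value is the ID50, the dose that inhibits cell proliferation by 50%.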

Human alphaherpesvirus 2 [3] = test: Antiviral activity against Herpes Simplex Virus-2(196); method in brief: as §1
L1210 [4] = test: Cytostatic activity against proliferation of L1210/BdU cells (deoxythymidine kinase deficient L1210 cells); conditions: Mus musculus, read-out: ID50 (the source's name)
Method in brief: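 Murine L1210 subline deficient in deoxythymidine kinase (L1210/BdU), selected for growth in 260 μg/mL 5-bromo-dU. Proliferation assay; value is the ID50, the dose that inhibits tumor cell proliferation by 50%.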

Human alphaherpesvirus 1 [5] = test: Antiviral activity against Herpes Simplex Virus-1 (McIntyre); method in brief: as §1
[6] = system: Vesicular stomatitis virus; test: Antiviral activity against vesicular stomatitis virus; method in brief: as §1
Raji [7] = test: Cytostatic activity against proliferation of Raji/0 cells (human lymphoblast Raji cells); conditions: read-out: ID50 (the source's name); method in brief: as §2
Human alphaherpesvirus 2 [8] = test: Antiviral activity against Herpes Simplex Virus-2(Lyons); method in brief: as §1
Vaccinia virus = test: Antiviral activity against vaccinia virus; conditions: Orthopoxvirus vaccinia; method in brief: as §1
Raji [9] = test: Cytostatic activity against proliferation of Raji/TK cells (deoxythymidine kinase deficient Raji cells); conditions: Homo sapiens, read-out: ID50 (the source's name); method in brief: as §2
Human alphaherpesvirus 2 [10] = test: Antiviral activity against Herpes Simplex Virus-2(G); method in brief: as §1
Human alphaherpesvirus 1 [11] = test: Antiviral activity against Herpes Simplex Virus-1 (KOS); method in brief: as §1

Compound	MIC (Human alphaherpesvirus 1 [1])	IC50 (L1210 [2])	MIC (Human alphaherpesvirus 2 [3])	IC50 (L1210 [4])	MIC (Human alphaherpesvirus 1 [5])	MIC [6]	IC50 (Raji [7])	MIC (Human alphaherpesvirus 2 [8])	MIC (Vaccinia virus)	IC50 (Raji [9])	MIC (Human alphaherpesvirus 2 [10])	MIC (Human alphaherpesvirus 1 [11])
O=c1[nH]c(=O)n([C@@H]2O[C@@H]3COP(=O)(O)O[C@H]3[C@H]2O)cc1F	> 100 µg/mL	0.34 µg/mL (≈ 1.05 µM)	> 100 µg/mL	0.332 µg/mL (≈ 1.02 µM)	> 100 µg/mL	150 µg/mL (≈ 463 µM)	0.416 µg/mL (≈ 1.28 µM)	> 100 µg/mL	20 µg/mL (≈ 61.7 µM)	1.64 µg/mL (≈ 5.06 µM)	> 100 µg/mL	> 100 µg/mL
O=c1[nH]c(=O)n([C@@H]2O[C@H](CO)[C@@H](O)[C@@H]2O)cc1Br		210 µg/mL (≈ 650 µM)		335 µg/mL (≈ 1040 µM)			32 µg/mL (≈ 99 µM)			950 µg/mL (≈ 2940 µM)		
O=c1[nH]c(=O)n([C@H]2C[C@H](O)[C@@H](CO)O2)cc1/C=C/Br [BRIVUDINE]	0.02 µg/mL (≈ 0.06 µM)		100 µg/mL (≈ 300 µM)		0.02 µg/mL (≈ 0.06 µM)	> 400 µg/mL		1 µg/mL (≈ 3 µM)	2 µg/mL (≈ 6 µM)		1 µg/mL (≈ 3 µM)	0.02 µg/mL (≈ 0.06 µM)
O=c1[nH]c(=O)n(C2O[C@H](COP(=O)(O)O)[C@@H](O)[C@@H]2O)cc1F (stereo partly drawn)		0.024 µg/mL (≈ 0.0701 µM)		0.03 µg/mL (≈ 0.0877 µM)			0.029 µg/mL (≈ 0.0848 µM)			0.141 µg/mL (≈ 0.412 µM)		
O=c1[nH]c(=O)n([C@@H]2O[C@@H]3COP(=O)(O)O[C@H]3[C@H]2O)cc1Br	> 200 µg/mL	315 µg/mL (≈ 818 µM)	> 200 µg/mL	294 µg/mL (≈ 764 µM)	200 µg/mL (≈ 519 µM)	> 200 µg/mL	210 µg/mL (≈ 545 µM)	150 µg/mL (≈ 390 µM)	> 200 µg/mL	241 µg/mL (≈ 626 µM)	> 200 µg/mL	> 200 µg/mL
O=c1[nH]cc(F)c(=O)[nH]1 [FLUOROURACIL]		0.208 µg/mL (≈ 1.6 µM)		0.286 µg/mL (≈ 2.2 µM)			1.35 µg/mL (≈ 10.4 µM)			3.37 µg/mL (≈ 25.9 µM)		
O=c1[nH]cc(Br)c(=O)[nH]1 [5-BROMOURACIL]		> 1000 µg/mL		> 1000 µg/mL			> 1000 µg/mL			> 1000 µg/mL		
Oc1ncc(Cl)c(O)n1		455 µg/mL (≈ 3110 µM)		660 µg/mL (≈ 4500 µM)			> 1000 µg/mL			> 1000 µg/mL		
O=c1[nH]c(=O)n([C@@H]2O[C@@H]3COP(=O)(O)O[C@H]3[C@H]2O)cc1I		315 µg/mL (≈ 729 µM)		344 µg/mL (≈ 796 µM)			359 µg/mL (≈ 831 µM)			722 µg/mL (≈ 1670 µM)		
O=c1[nH]c(=O)n([C@@H]2O[C@H](COP(=O)(O)O)[C@@H](O)[C@H]2O)cc1I		703 µg/mL (≈ 1560 µM)		> 1000 µg/mL			> 1000 µg/mL			> 1000 µg/mL		
O=c1[nH]c(=O)n([C@@H]2O[C@@H]3COP(=O)(O)O[C@H]3[C@H]2O)cc1Cl	> 400 µg/mL	> 1000 µg/mL	> 400 µg/mL	> 1000 µg/mL	> 400 µg/mL	> 400 µg/mL	278 µg/mL (≈ 816 µM)	> 400 µg/mL	> 400 µg/mL	369 µg/mL (≈ 1080 µM)	> 400 µg/mL	> 400 µg/mL
O=c1[nH]c(=O)n(C2O[C@H](CO)[C@@H](O)[C@@H]2O)cc1I (stereo partly drawn)		> 1000 µg/mL		> 1000 µg/mL			639 µg/mL (≈ 1730 µM)			738 µg/mL (≈ 1990 µM)		
O=c1[nH]cc(I)c(=O)[nH]1		> 1000 µg/mL		> 1000 µg/mL			> 1000 µg/mL			612 µg/mL (≈ 2570 µM)		
O=c1[nH]c(=O)n([C@@H]2O[C@H](COP(=O)(O)O)[C@@H](O)[C@H]2O)cc1Br		385 µg/mL (≈ 955 µM)		376 µg/mL (≈ 933 µM)			48 µg/mL (≈ 119 µM)			> 1000 µg/mL		
O=c1[nH]c(=O)n([C@@H]2O[C@H](CO)[C@@H](O)[C@H]2O)cc1F [5-FLUOROURIDINE]		0.013 µg/mL (≈ 0.0496 µM)		0.019 µg/mL (≈ 0.0725 µM)			0.023 µg/mL (≈ 0.0877 µM)			0.085 µg/mL (≈ 0.324 µM)		

Source: ChEMBL document CHEMBL1123152, “Synthesis, structure, and antitumor and antiviral activities of a series of 5-halouridine cyclic 3',5'-monophosphates” (1986)
